According to the EternaBench riboswitch data:

Tested on: MS2 coat protein
Assay: apparent Kd, MS2 coat protein; higher = weaker binding; RNA-MaP array; FMN 200 µM where present
In short: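 The apparent Kd comes from binding curves fitted cluster by cluster, filtered, and summarised as a median. Those curves followed SNAP-549-labelled MS2 coat protein from 0.7 or 1.5 nM, doubling to 3 µM, on Illumina sequencing-chip clusters where stalled E. coli RNA polymerase had transcribed the designs, without and then with constant ligand. The buffer was 100 mM Tris-HCl pH 7.5, 80 mM KCl, 4 mM MgCl2, BSA, DTT, yeast tRNA and Tween-20, and green signal was normalised to red-channel RNA signal and control-cluster median Fmax.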

[1] = designed as: OFF switch for flavin mononucleotide, no ligand
[2] = ligand present: flavin mononucleotide, designed as: OFF switch for flavin mononucleotide
[3] = designed as: ON switch for flavin mononucleotide, no ligand
[4] = ligand present: flavin mononucleotide, designed as: ON switch for flavin mononucleotide

Sequence	apparent Kd [1]	apparent Kd [2]	apparent Kd [3]	apparent Kd [4]
UGUCGGAGCAGAGGAUAUUACAUGAGGAUCACCCAUGUAUGAACCAAUAGCUGGAAACAGCAAUGUAAGAAGGGUGCUCCGACA	6.09 nM	13.2 nM		
GUCAGCUCGUGAGGAUAUACAUGAUAGAUCGAUUAAUUAAUUAAUUUAACAUGAGGAUCACCCAUGUAGAAGGUACGAGCUGAC	52 nM	66.3 nM		
GGUGAAGCAGGAUAUGUAUCGAUAUACAUGAGGAUCACCCAUGUCAUGUUCGAAUCGCAUAUAGAAGGGCUUCACC	13.4 nM	16.7 nM		
UUGCCACAUGAGGAUCACCCAUGUGAGGAUAUGGCCCGUUUGGCGUGUGCUGGUUCUGUCAGAAGGCGCGUGGG	24.5 nM	21.7 nM		
AGAACAUGAGGAUCACCCAUGUGAAGGUCGGUGUAUAAGGGUGAGGAUAUGCUUAAAAUAAGGAAGCAGAAGGUGCUUGGUGCA			155 nM	145 nM
CGCGAAAACAUAGGAUAUUGUUACAUGAGGAUCACCCAUGUCAACCAUUUAUCUCAAAUUGUUGACAAGAAGGAUGAGGUCGCG			113 nM	28.4 nM
UUUUAACAGUCAGGAUAUGUAACGCACAACGGCGCAGAAGGGACAUGAGGAUCACCCAUGUUAUGGUUCUGGUACUAUGACGUU	18.8 nM	23.1 nM		
CAAGGGCAUGAGAAGGCAUAAUAUAUAAUACCACAUGUUUACAUGAGGAUCACCCAUGUUACCUAUGAGGAUAUCAUGCCUACA	14.4 nM	12.9 nM		
ACGUGACGGUGCGCGAGCGGACGGAGAAGGCAGACAUGAGGAUCACCCAUGUGAGCCUGCUAUUCUGAGGAUAUCCGUCCACAC	30.4 nM	167 nM		
CUUAUGUGAGGAUAUGGUGUUGAUCACAGGAAAAAGAUUCUCCAGAAGGCACAUGAGGAUCACCCAUGUAGUGA	145 nM	90 nM		
AACCGCGAUCGGCCUGGCACGUCGAGAAGGGUACGUGACCUGCUUUACAUGAGGAUCACCCAUGUACAGGAUAUCGAAUAGCCG	6.2 nM	6.68 nM		
GUAAGCAUGUCAGGAUAUCGCAAUAUCAAACCGUGAGAAGGGACAUGAGGAUCACCCAUGUAUUGUUCGGGAGGACCCAGCUGA	67.3 nM	358 nM		
UAGAAGUCAGGAUAUGCAUGGCGGGACUUGCGUCGUGGCGUGCAGAAGGGACAUGAGGAUCACCCAUGUAAAGG	159 nM	265 nM		
AUCUCAGGACGAGGAUAUCAAUACAUGAGGAUCACCCAUGUAUGAUUACUGUGAUCCUCUAAGGCUGAGAAGGCGUCCCAAUUA	20.4 nM	8.37 nM		
CUAGUUGUCGCAGGAUAUGCCCGCUGGUUGGAGGCAGAAGGGUGACACCAAAUAUUAUACAUGAGGAUCACCCAUGUCGCCAGC			21.4 nM	20.6 nM
AUCCCGAUAGUAGGAUAUUUCUGCAGUUGUGGUUAGGUCGCCCUACAUGAGGAUCACCCAUGUAGAGAGAAGGACUGUGGUUAA	5.52 nM	6.7 nM		
AUUGUAGUUGUGAGGAUAUCGUAGAUUUAUUGAAACGAGAAGGCACAUGAGGAUCACCCAUGUAAGUUGUAGGU	71.2 nM	267 nM		
AAUAAUUAGUAAGGAUAUACUAGUGGUUAGCUUGUAGAAGGUACAGUCUUAUGUAUAACAAAUUAACAUGAGGAUCACCCAUGU			10.6 nM	8.19 nM
CUCUUACAUGAGGAUCACCCAUGUGUUGUCGUGGGAGGAUAUCCUGGUUCGGUGGCGUUGGGAGAAGGCCUAUGUC			722 nM	242 nM
UAAAGUUAAGGAGGAUAUUACAUGAGGAUCACCCAUGUAAUGGGCUCGGUGUAAGAAGGCCUUGAGUCGAAGUUUCGGAUAAGG	9.05 nM	18.6 nM		
GCACGAGACUAAGGAUAUGGAGUGUCAACAUUAAACAUGAGGAUCACCCAUGUAAAGAGUACGAUUCAGAAGGUAGAGACGUGC			59.1 nM	22.8 nM
UCCUUGUCCUGAGGAUAUCCGCGGUUCCCAAAAGGAGAAGGCAGGACAUGAGGAUCACCCAUGUACCCAGAAAACGUGCAGAAU	9.87 nM	42.7 nM		
AACAUGUGAGGAUAUGAGAACAGCCGGGAGGGCUGUGUAAAUUAGAAGGCACAUGAGGAUCACCCAUGUGACCU	18.2 nM	27.8 nM		
GGACGAAGUGUGAGGAUAUGCUGGUCCUUGGAUCAGCAGAAGGCACAUGAGGAUCACCCAUGUGGUAAACGUCC	114 nM	746 nM		
AAAAACGGAGGAUAUACAAAUUAAGGAAGAAAACACGAAAAACAUGAGGAUCACCCAUGUAGAAGGCCGGAAAA	22.6 nM	28.2 nM		
UUUUAACAUGAGGAUCACCCAUGUGAGGAUAUCGAAAUUUAUAUUAAUAUUAUUUAUUCGAGAAGGCACAUUUU	120 nM	145 nM		
CACAAGAAAGUCGAAGGUUGAAGUAGAAGGACAAUAACAUGACAUGAGGAUCACCCAUGUGCCAUGUAGGAUAUGCUUUAAUCG	8.54 nM	8.34 nM		
ACAUGAGGAUCACCCAUGUGGAGUGAAGAAGGUGGUUACUUAUGACUCUCCCAUGUACAUAGGACUGAGGAUAUUCUAAUAAUU			88.5 nM	81.7 nM
